Data set [1] is described as follows: Selectivity index, ratio of CC50 for human MRC5 cells to IC50 for Plasmodium falciparum K1. Type of data set: functional. The procedure, abridged:
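Ratio of MRC-5 CC50 to P. falciparum K1 IC50. CC50: 7-day MTT assay at 540 nm, from two experiments. IC50: asynchronous cultures (0.5% parasitaemia, 1% haematocrit) exposed to drug for 24 h at 37 °C, then [³H]hypoxanthine added for a further 24 h. Incorporation compared with drug-free controls; mean of independent experiments.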

Data set [2] can be described thus: Cytotoxicity against human […] cells after 7 days by MTT assay. It is filed as cell-based. In outline:
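MRC-5 human embryonic lung cells seeded at 5000 per well. After 24 h, cells were washed and given two-fold drug dilutions (32 to 1.6) in RPMI + 5% FCS, with final DMSO below 0.5%. Incubated 7 days at 37 °C in 5% CO₂. MTT read-out as % reduction of 540 nm absorbance versus untreated cultures. CC50 from two experiments.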
(Tetrazolium assays rely on reduction of a dye to a coloured formazan, in cell work by metabolically active cells.)

Data set [3] can be described thus: Inhibition of haem polymerization after 24 hrs. Type of data set: functional. The procedure, abridged:
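Lipid-induced β-hematin formation: hemin in 25 mM NaOH mixed with a 1-monooleoylglycerol suspension in 90 mM sodium acetate, pH 5. Drug added from DMSO stock; controls received equal DMSO. Incubated 24 h at 37 °C, in duplicate. Samples centrifuged at 4 °C, and the pellet washed repeatedly with 10 mM sodium phosphate pH 7.4 containing 2.5% SDS.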

Data set [4] has as its system Plasmodium berghei. In words: Antimalarial activity in Plasmodium berghei ANKA 65 infected Swiss CD1 mice (Mus musculus) as reduced parasitaemia at 10 mg/kg initial oral dose and further intraperitoneal dose after 4 days. It is filed as functional. Also noted: scale not given: the % may be the effect or the level left.
Data set [5] has as its system Plasmodium berghei. The data set is described as follows: Antimalarial activity as increased MST in Plasmodium berghei ANKA 65 infected Swiss CD1 at 10 mg/kg initial oral followed by intraperitoneal dose after 4 days. It is filed as functional, organism-based. More on the design: dose 10 mg/kg.
In data set [6] the test system is Plasmodium falciparum. In words: Antimalarial activity against chloroquine-resistant Plasmodium falciparum FcB1R after 24 hrs by semiautomated micro dilution assay. Type of data set: functional, organism-based. In outline:
(§1)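 Asynchronous P. falciparum cultures on human erythrocytes (0.5% parasitaemia, 1% final haematocrit) were exposed to serially diluted drug for 24 h at 37 °C. [³H]hypoxanthine was then added for a further 24 h. Cells were freeze-thawed, harvested onto glass-fibre filters and scintillation-counted against a drug-free control on the same plate. IC50 was read from concentration-response curves (mean ± SD, independent experiments). DMSO was ≤0.1%.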

In data set [7] the test system is Plasmodium falciparum. The data set is described as follows: Antimalarial activity against chloroquine-resistant Plasmodium falciparum K1 after 24 hrs by semiautomated micro dilution assay. It is filed as functional, organism-based. Particulars: K1, 24 h. In outline: as §1
Data set [8] has as its system Plasmodium berghei. In words: Antimalarial activity as reduced parasitaemia in Plasmodium berghei ANKA 65 infected Swiss CD1 mice (Mus musculus) at 20 mg/kg initial oral followed by intraperitoneal dose after 4 days. It is filed as functional. More on the design: scale not given: the % may be the effect or the level left.
The subject of data set [9] is Plasmodium berghei. In words: Antimalarial activity as reduced parasitaemia in Plasmodium berghei ANKA 65 infected Swiss CD1 mice (Mus musculus) at 40 mg/kg initial oral followed by intraperitoneal dose after 4 days. It is filed as functional. Also noted: scale not given: the % may be the effect or the level left. In outline:
(§2)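 P. berghei ANKA 65 in 4-week-old female Swiss CD-1 mice (20–25 g), infected ip with about 10⁷ parasitized erythrocytes from a donor. Treatment at 40 mg/kg in 100% DMSO: first dose oral at infection, then ip on the following four days. Three mice per group, with three DMSO-dosed infected controls. Parasite reduction read on day 4; survival compared with untreated controls.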

In data set [10] the test system is Plasmodium berghei. In words: Antimalarial activity as increased MST in Plasmodium berghei ANKA 65 infected Swiss CD1 mice (Mus musculus) at 20 mg/kg initial oral followed by intraperitoneal dose after 4 days. It is filed as functional.
Data set [11] has as its system Plasmodium berghei. The data set is described as follows: Antimalarial activity as increased MST in Plasmodium berghei ANKA 65 infected Swiss CD1 mice (Mus musculus) at 40 mg/kg initial oral followed by intraperitoneal dose after 4 days. More on the design: dose 40 mg/kg. Type of data set: functional, organism-based. In outline: as §2
Data set [12] deals with Plasmodium falciparum. In words: Antimalarial activity against chloroquine-sensitive Plasmodium falciparum Thai after 24 hrs by semiautomated micro dilution assay.

Active and inactive are the calls of the source. The rule behind the calls is not given here. Some results are limits rather than exact numbers.

As a reminder, the CC50 is the concentration at which the toxic effect on the cells reaches its halfway point. The IC50 is the point on the concentration scale where inhibition reaches its midpoint. Take `CCN(CC)Cc1cc(Nc2ccnc3cc(Cl)ccc23)ccc1O.Cl`: the “Ratio CC50/IC50” value in data set [1] came out at 1276. It took 12000 nM to reach half-maximal cytotoxicity in data set [2] (CC50 at 168 h). In [3], this molecule displayed an IC50 of 48000 nM. In [4], this molecule registered an Activity of 100%. Also, the outcome in [5] was Active.
Regarding `CCN(CC)Cc1cc(N)cc(Nc2ccnc3cc(Cl)ccc23)c1`, the IC50 in [6] was 18.1 nM; in [7] it was 32.3 nM; in data set [3], 153000 nM; in data set [12], 16.3 nM. The Ratio CC50/IC50 in data set [1] was 774. The CC50 at 168 h in data set [2] was above 25000 nM. Besides, the figures for the Activity in data set [8], in [9] and in [10] were 96%, 100% and 63%, respectively. For the same molecule, in [11], the outcome was Active.
As to `CCN(CC)Cc1cccc(Nc2ccnc3cc(Cl)ccc23)c1O`, the results for the IC50 in data set [6], in [7] and in data set [12] were 95.2 nM, 262 nM and 104 nM, respectively. Moreover, the “Ratio CC50/IC50” value in data set [1] was above 95. The CC50 at 168 h in data set [2] was above 25000 nM.
Turning to `CCN(CC)CCCC(C)Nc1ccnc2cc(Cl)ccc12` (stereo not drawn) [CHLOROQUINE], in [2], the CC50 at 168 h is above 32000 nM. In [3], this molecule gave an IC50 of 70000 nM. The Activity in data set [4] amounted to 100%. Also, in data set [5], the outcome was Active.
As for `CCN(CC)Cc1cccc(Nc2ccnc3cc(Cl)ccc23)c1`, the figures for the IC50 in data set [6], in data set [7] and in [12] were 15.8 nM, 17.1 nM and 13.2 nM, respectively. Further, the “Ratio CC50/IC50” value in data set [1] is 731. Besides, the CC50 at 168 h in [2] was 12500 nM.
As for `CCN(CC)Cc1ccc(O)c(Nc2ccnc3cc(Cl)ccc23)c1`, the half-inhibitory concentration (IC50) in [7] turned out to be 32.6 nM; in data set [12], 15.2 nM. Also, in data set [1], the “Ratio CC50/IC50” value amounted to 583. The molecule further gave a CC50 at 168 h in [2] of 19000 nM.
For `CCN(CC)Cc1cc(O)cc(Nc2ccnc3cc(Cl)ccc23)c1`, the IC50 in data set [6] came out at 35.2 nM; in data set [7], 42.8 nM; in data set [12], 25.3 nM. Also, in [1], the “Ratio CC50/IC50” value is above 584. In addition, the CC50 at 168 h in data set [2] is above 25000 nM.
As for `CCN(CC)Cc1ccc(Nc2ccnc3cc(Cl)ccc23)cc1O` [ISOQUINE], the IC50 in data set [6] was 5.4 nM; in data set [7], 7.3 nM; in data set [12], 4.3 nM. For the same molecule, the “Ratio CC50/IC50” value in data set [1] stood at 1096. Besides, the midpoint of cytotoxicity in data set [2], the CC50 at 168 h, lay at 8000 nM.
In the same order, the values of `CCN(CC)Cc1cc(NCCN2CCCCC2)cc(Nc2ccnc3cc(Cl)ccc23)c1` are 19.1 nM, 26.5 nM, 15.6 nM, 152 and 4000 nM.

For the origin of these results see ChEMBL document CHEMBL1149757, “Synthesis and antimalarial activity of new analogues of amodiaquine” (Eur J Med Chem, 2008).
